# Measured values as given in publication PMC9896170 (Xenobiotica; the fate of foreign compounds in biological …, 2022).
# Legend:
# human CYP1B1 = molecular target: T1, human CYP1B1 (Homo sapiens, UniProt Q16678); test: Oxidation of flavonoids by reconstituted purified CYP1B1, products by LC-MS/MS; assay type: in vitro ADME; conditions: LC-MS/MS product detection
# T1 sequence (Q16678 1-543): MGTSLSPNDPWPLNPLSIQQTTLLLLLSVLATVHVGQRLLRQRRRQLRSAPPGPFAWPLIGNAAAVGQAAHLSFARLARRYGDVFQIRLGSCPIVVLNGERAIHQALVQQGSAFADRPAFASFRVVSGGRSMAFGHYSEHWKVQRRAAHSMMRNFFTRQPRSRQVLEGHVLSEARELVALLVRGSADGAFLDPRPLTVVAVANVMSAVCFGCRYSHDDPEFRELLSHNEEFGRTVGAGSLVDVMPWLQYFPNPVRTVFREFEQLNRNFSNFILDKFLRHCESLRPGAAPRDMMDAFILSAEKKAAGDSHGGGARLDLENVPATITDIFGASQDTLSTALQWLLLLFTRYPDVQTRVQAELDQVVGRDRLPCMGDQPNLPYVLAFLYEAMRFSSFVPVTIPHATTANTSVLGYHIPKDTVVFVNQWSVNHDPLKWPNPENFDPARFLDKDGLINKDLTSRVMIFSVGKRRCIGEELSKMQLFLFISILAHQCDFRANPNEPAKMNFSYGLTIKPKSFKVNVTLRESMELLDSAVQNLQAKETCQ
# human CYP2A13 = molecular target: T2, human CYP2A13 (Homo sapiens, UniProt Q16696); test: Oxidation of flavonoids by reconstituted purified CYP2A13, products by LC-MS/MS; assay type: in vitro ADME; conditions: LC-MS/MS product detection
# T2 sequence (Q16696 1-494): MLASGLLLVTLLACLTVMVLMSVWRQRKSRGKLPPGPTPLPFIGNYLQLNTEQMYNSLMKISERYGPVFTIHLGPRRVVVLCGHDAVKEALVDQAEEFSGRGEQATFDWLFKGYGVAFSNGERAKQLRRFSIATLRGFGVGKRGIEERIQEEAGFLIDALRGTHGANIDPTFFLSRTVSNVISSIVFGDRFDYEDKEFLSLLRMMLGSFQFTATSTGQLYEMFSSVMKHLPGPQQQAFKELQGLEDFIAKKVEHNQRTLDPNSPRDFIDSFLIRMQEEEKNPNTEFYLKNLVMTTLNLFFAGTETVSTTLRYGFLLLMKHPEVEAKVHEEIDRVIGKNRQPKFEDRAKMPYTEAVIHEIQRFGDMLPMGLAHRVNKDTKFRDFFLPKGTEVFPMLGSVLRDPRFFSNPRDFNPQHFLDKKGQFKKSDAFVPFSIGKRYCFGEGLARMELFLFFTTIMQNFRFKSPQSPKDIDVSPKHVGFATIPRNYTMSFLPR
# How it was run: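 Reconstituted system of purified E. coli-expressed human CYP2A13 (50 pmol), NADPH-P450 reductase (100 pmol), cytochrome b5 (100 pmol) and DLPC (50 μg). Flavonoid at 60 μM, 1 min preincubation, then NADPH-generating system added; 37 °C, 20 min. Stopped with ice-cold CH3CN, spun, supernatant run on positive-ESI LC-MS/MS. Products were identified from fragment ion spectra; rates were quantified with available standards, three separate determinations.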
smiles,measurement,setting,value
"COc1ccc(-c2cc(=O)c3c(O)cc(O)cc3o2)cc1OC [3′4′diMe57diOHF, 3′,4′-dimethoxy-5,7-dihydroxyflavone]",Extent of oxidation by CYP1B1 (in words),human CYP1B1,only small amounts of products
same,Extent of oxidation by CYP2A13 (in words),human CYP2A13,only small amounts of products
"COc1ccc(-c2cc(=O)c3ccccc3o2)cc1OC [3′4′diMeF, 3′,4′-Dimethoxyflavone]",Extent of oxidation by CYP1B1 (in words),human CYP1B1,good substrate
